# Laboratory results reported in article PMC8603004 (EFSA Journal, 2021).
# Marks after values point to notes of the source that are not given here.
# Columns and labels:
# [1] = Incubation of 14C‐3‐NOP in liver fractions; type: in vitro ADME; conditions: Beagle, dog, liver S9
# Summary of the method: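 14C-labelled test compound was incubated with or without NAD+ in liver S9, cytosol and microsomes from Sprague–Dawley rat, Wistar Han rat, Beagle dog and human. Aliquots were taken at several time points and the proteins precipitated. Supernatants were analysed by liquid scintillation counting and radio-HPLC, and half-life was derived from the time course.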
# [2] = Second in vivo toxicokinetic study, metabolic profile in gut and plasma; set-up: species or system male Wistar rats
# Summary of the method: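 Single oral dose of 500 mg/kg bw 14C-labelled test compound to male Wistar rats. One animal per time point was killed at 1, 2 and 3 h post-dose and blood was collected. Stomach, small intestine, caecum and colon contents were removed for total radioactivity. Metabolites were characterised by NMR and/or LC/MS.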
# ADME in a lactating goat = type: in vivo
# [3] = ADME in four lactating cows; type: in vivo
# [4] = tested on: Holstein Friesian dairy cows; assay: Tolerance study in dairy cows; type: in vivo; conditions: for Dry matter intake: 56 days
# [5] = tested on: L5178Y TK +/− mouse lymphoma; assay: L5178Y TK+/− mouse lymphoma assay; type: cell-based; conditions: up to 1,211 μg/mL, presence and absence of S9‐mix
# [6] = tested on: Syrian hamster embryo cells; assay: Cell transformation assay; type: cell-based; conditions: 500 to 2,500 μg/mL, 7 days
# Summary of the method: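 GLP in vitro transformation assay in Syrian hamster embryo cells, following the OECD draft proposal (2012). The test compound was given as a continuous 7-day treatment at six concentrations from 500 to 2,500 μg/mL, chosen from a dose-range finding test. The frequency of morphologically transformed colonies was scored against positive and vehicle controls.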
# Wistar rats = assay: Two‐generation reproduction toxicity study; conditions: rat, in vivo
# ruminal microorganisms = assay: In vitro ruminal fermentation; conditions: 3‐NOP added to the feed at different concentrations, three studies
# Summary of the method: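 Rumen fermentation was simulated in a chemostat (RUSITEC) as continuous culture of ruminal microorganisms. Each of three studies included a control without additive and one or more groups with test compound added to the feed at differing concentrations.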
# [7] = Overall NOAEL and health‐based guidance value
# [8] = tested on: dairy cows, beef cattle and sheep; conditions: 100 mg 3‐NOP/kg DMI; cited from earlier work
# [9] = Third in vitro rumen fluid trial; conditions: for 3‐NOP concentration remaining after 16 h: 39°C
# [10] = Third in vitro rumen fluid trial; conditions: 39°C
# [11] = 90.2 mg 3‐NOP/kg feed DM (× 0.8)
# [12] = 106.8 mg 3‐NOP/kg feed DM (× 1)
# [13] = 220.4 mg 3‐NOP/kg feed DM (× 2)
compound,measurement,setting,value
"O=[N+]([O-])OCCCO [3‐NOP, propan‐1,3‐diol‐mononitrate]",half-life,[1],66 min
same,"Intact compound, share of radioactivity in small intestine content",[2]; 1 and 3 h after 500 mg/kg bw,< 4%
same,"Intact compound, share of radioactivity in stomach content",[2]; 1 and 3 h after 500 mg/kg bw,more than 80%
same,Radioactivity in plasma,[2]; 1 h post‐dose,713 μg 3‐NOP‐eq/g
same,Radioactivity in plasma,[2]; 2 h post‐dose,522 μg 3‐NOP‐eq/g
same,Radioactivity in plasma,[2]; 3 h post‐dose,156 μg 3‐NOP‐eq/g
same,Overall radioactivity recovered,[2]; after 1 h,88 % of the dose
same,Overall radioactivity recovered,[2]; after 2 h,78 % of the dose
same,Overall radioactivity recovered,[2]; after 3 h,58 % of the dose
same,Radioactivity in urine,[2]; urine 0 to 2 h of one animal,13.7 % of the applied dose
same,Milk radioactivity in the aqueous phase of milk,ADME in a lactating goat; 0–8 h after the sixth day of administration,75.2%
same,Radioactivity excreted via faeces,"ADME in a lactating goat; 4.34 mg/kg bw per day, 7 days",1.9 % of total radioactivity appli
same,Radioactivity excreted via milk,"ADME in a lactating goat; 4.34 mg/kg bw per day, 7 days",6.42 % of total radioactivity appli
same,Radioactivity excreted via urine,"ADME in a lactating goat; 4.34 mg/kg bw per day, 7 days",3.5 % of total radioactivity appli
same,Radioactivity in the intestinal tract content,"ADME in a lactating goat; 4.34 mg/kg bw per day, 7 days",1.14 % of total radioactivity appli
same,Radioactivity remaining in the total edible tissues,"ADME in a lactating goat; 4.34 mg/kg bw per day, 7 days",4.98 % of total radioactivity appli
same,Total radioactivity excreted,"ADME in a lactating goat; 4.34 mg/kg bw per day, 7 days",11.85%
same,Total recovery at sacrifice,"ADME in a lactating goat; 4.34 mg/kg bw per day, 7 days",17.97%
same,Milk radioactivity in the aqueous phase of milk,ADME in a lactating goat; 8–24 h after the sixth day of administration,59.0%
same,Radioactive residues in plasma,ADME in a lactating goat; 24 h after the first administration,0.61 mg 3‐NOP‐eq/kg
same,Radioactive residues in plasma,ADME in a lactating goat; at sacrifice,3.72 mg 3‐NOP‐equivalents/kg
same,"Nitrate esters in milk, not detectable (LOD)",ADME in a lactating goat; milk collected 0–8 h post‐dose,< 0.82 mg 3‐NOP‐equivalent/kg
same,"Nitrate esters in milk, not detectable (LOD)",ADME in a lactating goat; milk collected 8–24 h post‐dose,< 0.43 mg 3‐NOP‐equivalent/kg
same,Plasma radioactivity non‐extractable in the protein precipitate,ADME in a lactating goat; plasma collected at sacrifice,Eighty‐five
same,"Radioactivity excreted via faeces, mean","[3]; 1.8 g/animal per day, 7 days",2.7 % of radioactivity totally app
same,"Radioactivity excreted via milk, mean","[3]; 1.8 g/animal per day, 7 days",16.82 % of radioactivity totally app
same,"Radioactivity excreted via urine, mean","[3]; 1.8 g/animal per day, 7 days",4 % of radioactivity totally app
same,Radioactivity remaining in the total tissues,"[3]; 1.8 g/animal per day, 7 days",6.2 % of radioactivity totally app
same,Total radioactivity excreted,"[3]; 1.8 g/animal per day, 7 days",23.5%
same,Total recovery at sacrifice,"[3]; 1.8 g/animal per day, 7 days",approximately 30%
same,"3‐NOP and NOPA in total excreta, worst‐case scenario",[3]; dairy cows,≤ 0.2%
same,"Residue in milk, not found above the LOQ",[3]; in vivo,< 8 μg 3‐NOP‐equivalents/kg
same,"Residue in tissues, not found above the LOQ",[3]; in vivo,< 21 μg 3‐NOP‐equivalents/kg
same,Amount in urine,[3]; urine of one animal (day 2–day 6),0.1 % of the dose
same,ALT,[4]; [11],27* U/L
same,Albumin,[4]; [11],36 g/L
same,Amylase,[4]; [11],34 U/L
same,Body weight,[4]; [11],676 kg
same,Body weight change,[4]; [11],43.6 kg
same,Fat yield,[4]; [11],0.81 kg/day
same,Fibrinogen,[4]; [11],0.88 g/L
same,Haematocrit,[4]; [11],28* %
same,Haemoglobin d56,[4]; [11],110 g/L
same,LDH d56,[4]; [11],1249 U/L
same,Mean corpuscular haemoglobin,[4]; [11],16.5* pg
same,Milk yield,[4]; [11],28.7 kg/day
same,Monocytes d5,[4]; [11],4.8e+08 L⁻¹
same,Monocytes d56,[4]; [11],3.1e+08 L⁻¹
same,Ovary absolute size,[4]; [11],31.9 g
same,Ovary relative size,[4]; [11],0.048 g per kg final bw
same,Protein yield,[4]; [11],0.92 kg/day
same,Prothrombin time,[4]; [11],27.3* s
same,Red blood cells,[4]; [11],6.52* ×10^12/L
same,Water consumption,[4]; [11],95.9 kg/day
same,Dry matter intake,[4]; [11],22.9 kg/day
same,ALT,[4]; [12],27* U/L
same,Albumin,[4]; [12],36 g/L
same,Amylase,[4]; [12],34 U/L
same,Body weight,[4]; [12],675 kg
same,Body weight change,[4]; [12],42.2 kg
same,Ca,[4]; [12],2.47* mmol/L
same,Energy corrected milk,[4]; [12],22.7 kg/day
same,Fat yield,[4]; [12],0.74 kg/day
same,Fibrinogen,[4]; [12],0.93 g/L
same,Haematocrit,[4]; [12],28* %
same,Haemoglobin d56,[4]; [12],109 g/L
same,LDH d56,[4]; [12],1245 U/L
same,Milk yield,[4]; [12],27.5 kg/day
same,Monocytes d5,[4]; [12],4.6e+08 L⁻¹
same,Ovary absolute size,[4]; [12],29.7 g
same,Ovary relative size,[4]; [12],0.040 g per kg final bw
same,Protein yield,[4]; [12],0.88 kg/day
same,Red blood cells,[4]; [12],6.39* ×10^12/L
same,Total cholesterol,[4]; [12],4.18* mmol/L
same,Triglycerides,[4]; [12],0.130 mmol/L
same,Water consumption,[4]; [12],94.6 kg/day
same,Dry matter intake,[4]; [12],22.8 kg/day
same,ALT,[4]; [13],24* U/L
same,Albumin,[4]; [13],35* g/L
same,Amylase,[4]; [13],31* U/L
same,Body weight,[4]; [13],670 kg
same,Body weight change,[4]; [13],36.6 kg
same,Ca,[4]; [13],2.40 mmol/L
same,Energy corrected milk,[4]; [13],24.7* kg/day
same,Fat yield,[4]; [13],0.89* kg/day
same,Fibrinogen,[4]; [13],1.00* g/L
same,Haematocrit,[4]; [13],27* %
same,Haemoglobin d56,[4]; [13],103* g/L
same,LDH d56,[4]; [13],1034* U/L
same,Mean corpuscular haemoglobin,[4]; [13],16 pg
same,Milk yield,[4]; [13],27.5 kg/day
same,Monocytes d5,[4]; [13],0.43* ×10^9/L
same,Ovary absolute size,[4]; [13],25.8* g
same,Protein yield,[4]; [13],0.91 kg/day
same,Prothrombin time,[4]; [13],27.0* s
same,Red blood cells,[4]; [13],6.42* ×10^12/L
same,Total cholesterol,[4]; [13],4.18* mmol/L
same,Triglycerides,[4]; [13],0.124* mmol/L
same,Water consumption,[4]; [13],87.0* kg/day
same,Dry matter intake,[4]; [13],21.8* kg/day
same,Number of cows with signs of liver chronic inflammation (out of 8),[4]; 0.8× group (control 2),0
same,Number of cows with signs of liver chronic inflammation (out of 8),[4]; 1× group (control 2),3
same,DM intake less than in the control group,[4]; 2× group,4%
same,Energy corrected milk yield increase compared with the control,[4]; 2× group,7%
same,Number of cows with signs of liver chronic inflammation (out of 8),[4]; 2× group (control 2),5
same,Mutation frequencies (MF),[5],No biologically significant increases in MF
same,Morphologically transformed colonies,[6],No significant increase in the frequency of morphologically transformed colonies
same,NOAEL for parental toxicity,Wistar rats,100 mg/kg bw per day
same,NOAEL for reproduction and developmental toxicity,Wistar rats,at least 100 mg/kg bw per day
same,Skin corrosion potential,Skin corrosion study,not corrosive to skin
same,Methane output in vitro,ruminal microorganisms,reduces methane output significantly
same,"Health‐based guidance value (acceptable daily intake, ADI)","[7]; NOAEL 100 mg/kg bw per day, uncertainty factor of 100",1 mg 3‐NOP/kg bw per day
same,Overall NOAEL,"[7]; subchronic toxicity studies in rats, mice and dogs",100 mg/kg bw per day
same,Decrease of CH4,[8],about 20%
same,3‐NOP concentration remaining after 16 h,"[9]; 1 mg/L, anaerobic, n = 6",0.9%
same,3‐NOP concentration remaining after 16 h,"[9]; aerobic control, n = 2",39.4%
same,Radioactivity in the non‐dissolved fractions,"[9]; sheep, goat and cow rumen fluids, 1 mg/L, 16 h at 39°C, anaerobic",≤ 5.5%
same,3‐NOP concentration remaining after 16 h,"[10]; 1 mg/L, anaerobic, n = 6",1.0%
same,3‐NOP concentration remaining after 16 h,"[10]; aerobic control, n = 2",31.9%
